An excerpt weighted towards active compounds, which were near 3% of everything screened.
SENP8 block-1 = blocks the human protease SENP8 | Q96LD8 | purified SENP8, Z-RLRGG-aminoluciferin cleavage, luminescence | inhibition, % at 10 µM | 1.2% of 330,000 active; in the data active means inhibition above about 50%
SENP6 block = blocks the human protease SENP6; Recombinant SENP6 catalytic domain, aminoluciferin luminescence; inhibition, % at 10 µM; 1.8% of 330,000 active; AID 2599;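 active means inhibition above about 50% at the single tested dose, limit read from the data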;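 further: plate controls were DMSO wells with enzyme for no effect and DMSO wells lacking enzyme for full effect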
UBC13 inh = inhibitors of human UBC13 polyubiquitin chain formation. TR-FRET. inhibition, % at 20 µM. 0.47% of 330,000 active. AID 485273; in the data active means inhibition above about 45%, passing the limit was not always enough
Target sequence (P61088 whole entry, looked up): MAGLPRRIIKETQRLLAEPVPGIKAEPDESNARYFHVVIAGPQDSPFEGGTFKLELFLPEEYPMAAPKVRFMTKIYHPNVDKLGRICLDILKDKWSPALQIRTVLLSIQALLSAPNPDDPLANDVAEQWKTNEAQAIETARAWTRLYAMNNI
SENP7 inh = inhibitors of human SENP7 protease; 1.5% of 330,000 active; AID 434973; inhibition, % at 5 µM; recombinant SENP7, Z-RLRGG-aminoluciferin luminescence, 40 min;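 active means inhibition above about 50% at the single test dose, limit read from the data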;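 further: plate controls were DMSO with enzyme for no effect and no enzyme buffer wells for full effect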
Target sequence (Q9BQF6 706-1050 limits assumed): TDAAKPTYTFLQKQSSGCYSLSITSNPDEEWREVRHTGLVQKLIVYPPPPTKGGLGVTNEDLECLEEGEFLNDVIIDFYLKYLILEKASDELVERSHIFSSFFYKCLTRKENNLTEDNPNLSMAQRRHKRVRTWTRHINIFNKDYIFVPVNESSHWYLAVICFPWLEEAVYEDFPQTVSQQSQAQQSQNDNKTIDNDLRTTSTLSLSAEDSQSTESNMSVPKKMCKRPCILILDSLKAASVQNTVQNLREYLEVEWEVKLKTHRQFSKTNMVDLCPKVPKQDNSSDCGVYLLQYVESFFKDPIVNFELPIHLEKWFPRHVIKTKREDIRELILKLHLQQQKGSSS
SENP8 block-2 = SENP8 (human) protease inhibition; 0.64% of 360,000 active; recombinant SENP8, Nedd8 substrate fluorescence; inhibition, % at 20 µM; AID 602440; in the data active means inhibition mostly above about 40%, no sharp cut-off; inactive means mostly below about 27%
Apaf-1 inh = blocks human Apaf-1 apoptosome activity; AID 489030; reconstituted apoptosome caspase-3 activity, DEVD-Rh110 fluorescence; O14727; 0.71% of 330,000 active; inhibition, % at 20 µM; active means inhibition of at least 40% at 20 µM;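 further: plate controls were DMSO wells for no effect and DEVD-CHO caspase inhibitor wells for full effect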
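Material: reconstituted apoptosome with Apaf-1, cytochrome c, caspase-9, procaspase-3, dATP; medium: pH 7.5 Hepes buffer with CHAPS, BSA, DTT; also added: cytochrome c and DEVD-Rh110 substrate; timing: 30 min plus 50 min, RT; signal: Rh110 fluorescence intensity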
SENP8 confirm = human SENP8 inhibition, confirmed; 40% of 6,200 active; Recombinant SENP8, Z-RLRGG-aminoluciferin luminescence, 60 min; inhibition, % at 12.5 µM; shares compounds with SENP7 inh;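 active means mean inhibition across replicates above about 50%, limit read from the data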
SENP6 conf = confirmation of human SENP6 protease inhibitors | shares compounds with SENP7 inh | recombinant SENP6, Z-RLRGG-aminoluciferin luminescence | 58% of 6,200 active | inhibition, % at 12.5 µM | AID 488915
SENP7 confirm = confirmation of human SENP7 protease inhibitors. shares compounds with SENP7 inh. recombinant SENP7, Z-RLRGG-aminoluciferin luminescence, 40 min. inhibition, % at 12.5 µM. 69% of 6,200 active
Casp3 SENP sel = inhibits human caspase-3 in SENP selectivity test; AID 488918; 60% of 6,200 active; shares compounds with SENP7 inh; purified caspase-3, Z-DEVD-aminoluciferin luminescence, 60 min; inhibition, % at 12.5 µM;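 active means mean inhibition above about 50%, limit read from the data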;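 further: plate controls were enzyme with DMSO for no effect and wells without caspase-3 for full effect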
SENP luc ctr = luminescence interference (SENP counter-screen); inhibition, % at 12.5 µM; shares compounds with SENP7 inh; AID 488919; Pre-incubated SENP8/Z-RLRGG-aminoluciferin, luciferase luminescence interference; 39% of 6,200 active;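 active means mean inhibition above about 50% when retested at one dose, limit read from the data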;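 further: plate controls were DMSO wells with completed reaction for no effect and substrate without enzyme for full effect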
Numbers without * were called inactive.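 How the source made its calls, unless noted: active means mean inhibition above about 50% in the one-dose retest (limit read from the data); inactive means the rest.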

Screening O=S(=O)(Nc1ccncc1Cl)c1ccc2ccccc2c1 returned SENP8 block-1 4, SENP6 block 0, UBC13 inh -2, SENP7 inh 3, SENP8 block-2 -4 and Apaf-1 inh 3.
`Cc1ccc(Nc2nc3nonc3[nH]c2=O)cc1Cl` gave SENP8 block-1 50*, SENP6 block 80*, UBC13 inh -8, SENP7 inh 9, SENP8 block-2 -12, Apaf-1 inh 7, SENP8 confirm 68*, SENP6 conf 64*, SENP7 confirm 75*, Casp3 SENP sel 34 and SENP luc ctr 70*.
`CCOc1ccc(Br)cc1C(=O)N/N=C/c1c[nH]c2ccccc12` gave SENP8 block-1 1, SENP6 block 58*, UBC13 inh 5, SENP7 inh -5, SENP8 block-2 -96, Apaf-1 inh 14, SENP8 confirm -6, SENP6 conf -5, SENP7 confirm -10, Casp3 SENP sel -7 and SENP luc ctr -5.
CCCNS(=O)(=O)c1ccc(NC(=O)c2ccccn2)cc1 was read as SENP8 block-1 41, SENP6 block 69*, UBC13 inh -2, SENP7 inh 57*, SENP8 block-2 16, Apaf-1 inh -6, SENP8 confirm 36, SENP6 conf 35, SENP7 confirm 79*, Casp3 SENP sel 76* and SENP luc ctr 58*.
Cc1ccc(C(=O)N2CCC(Cc3ccccc3)CC2)cc1S(=O)(=O)N1CCOCC1 was read as SENP8 block-1 -6, SENP6 block -17, UBC13 inh 1, SENP7 inh -10, SENP8 block-2 9 and Apaf-1 inh 29.
Cc1ccc(-n2c(C)cc(C(=O)COC(=O)c3c(C)noc3C)c2C)cc1 was read as SENP8 block-1 45, SENP6 block 68*, UBC13 inh 10, SENP7 inh 52*, SENP8 block-2 16, Apaf-1 inh 10, SENP8 confirm 52*, SENP6 conf 58*, SENP7 confirm 82*, Casp3 SENP sel 59* and SENP luc ctr 32.
`O=C1/C(=C/c2ccc(O)cc2)CCc2ccc([N+](=O)[O-])cc21` gave SENP8 block-1 -31, SENP6 block -28, UBC13 inh -3, SENP7 inh -2, SENP8 block-2 21 and Apaf-1 inh 10.
COc1ccccc1/C=C/C=N/Nc1cccc(C(=O)O)c1 was read as SENP8 block-1 95*, SENP6 block 98*, UBC13 inh 0, SENP7 inh 87*, SENP8 block-2 -167, Apaf-1 inh -2, SENP8 confirm 99*, SENP6 conf 100*, SENP7 confirm 102*, Casp3 SENP sel 80* and SENP luc ctr 98*.
Screening NC(=O)C1CCN(C2=C(Cl)C(=O)c3ccccc3C2=O)CC1 returned SENP8 block-1 27, SENP6 block 50*, UBC13 inh -166, SENP7 inh 42, SENP8 block-2 -29, Apaf-1 inh 73*, SENP8 confirm -7, SENP6 conf 75*, SENP7 confirm 11, Casp3 SENP sel -3 and SENP luc ctr -5.
O=C(CN1C(=O)NC2(CCCC2)C1=O)Nc1cc(Cl)ccc1Oc1ccccc1 was read as SENP8 block-1 6, SENP6 block 4, UBC13 inh 9, SENP7 inh -1, SENP8 block-2 9 and Apaf-1 inh 13.
`Cc1ccnc(Nc2nc3ccccc3o2)n1` gave SENP8 block-1 67*, SENP6 block 77*, UBC13 inh -4, SENP7 inh 73*, SENP8 block-2 12, Apaf-1 inh 1, SENP8 confirm -26, SENP6 conf 54*, SENP7 confirm 88*, Casp3 SENP sel 90* and SENP luc ctr 50.
CC(C)C(=O)Nc1nnc(S(=O)(=O)N2c3ccccc3CC2C)s1 (centres undefined) was read as SENP8 block-1 7, SENP6 block -3, UBC13 inh -2, SENP7 inh 2, SENP8 block-2 -1 and Apaf-1 inh 4.
`Cc1ccc(/C=N/NC(=O)c2ccc(Br)o2)s1` gave SENP8 block-1 -5, SENP6 block 14, UBC13 inh -4, SENP7 inh -3, SENP8 block-2 -18 and Apaf-1 inh -10.
Screening O=C(Nc1ccc(C(=O)NC2CCCCC2)cc1)c1cccnc1 returned SENP8 block-1 -8, SENP6 block 2, UBC13 inh -4, SENP7 inh -5, SENP8 block-2 0 and Apaf-1 inh -7.
For CCn1cc(C(=O)N[C@@H](CCSC)C(=O)NCCCn2ccnc2)c(=O)c2cc3c(cc21)OCO3 the results were SENP8 block-1 3, SENP6 block 14, UBC13 inh -6, SENP7 inh 12, SENP8 block-2 -110 and Apaf-1 inh 7.
For Cc1ccccc1NC(=O)c1cc(=O)c2ccccc2o1 the results were SENP8 block-1 4, SENP6 block 16, UBC13 inh 6, SENP7 inh 2, SENP8 block-2 11 and Apaf-1 inh 0.
Cc1ccc(-c2nc(-c3ccccn3)no2)cc1[N+](=O)[O-] was read as SENP8 block-1 85*, SENP6 block 92*, UBC13 inh -13, SENP7 inh 88*, SENP8 block-2 12, Apaf-1 inh 0, SENP8 confirm 63*, SENP6 conf 83*, SENP7 confirm 88*, Casp3 SENP sel 85* and SENP luc ctr 23.
Cc1cc(N)n(-c2cc(C)c3ccccc3n2)n1 was read as SENP8 block-1 73*, SENP6 block 79*, UBC13 inh -6, SENP7 inh 81*, SENP8 block-2 9, Apaf-1 inh 4, SENP8 confirm -26, SENP6 conf 71*, SENP7 confirm 93*, Casp3 SENP sel 79* and SENP luc ctr 70*.
Screening C=CCSc1nnc(C)c(/C=C/Nc2ccc(Cl)cc2)n1 returned SENP8 block-1 1, SENP6 block 15, UBC13 inh -6, SENP7 inh -4, SENP8 block-2 1 and Apaf-1 inh 6.
`COc1cccc(/C=N/Nc2ccccc2C(=O)O)c1O` gave SENP8 block-1 88*, SENP6 block 93*, UBC13 inh -7, SENP7 inh 79*, SENP8 block-2 10, Apaf-1 inh -2, SENP8 confirm 94*, SENP6 conf 94*, SENP7 confirm 99*, Casp3 SENP sel 92* and SENP luc ctr 93*.

High-throughput results: PubChem, Sanford-Burnham Center for Chemical Genomics
